Assay results from ChEMBL document CHEMBL4334464, “From Phenylthiazoles to Phenylpyrazoles: Broadening the Antibacterial Spectrum toward Carbapenem-Resistant Bacteria” (J Med Chem, 2019).
Values after ≈ are worked out from the molar mass of the structure shown. Active and inactive are the calls of the source. No cut-off for these calls is given here.

How the values were obtained:
[1] = system: Salmonella enteritidis; assay: Antibacterial activity against Salmonella enteritidis ATCC 13076 clinical isolates after 18 to 20 hrs in aerobic condition by CLSI-based broth microdilution assay; assay type: functional, Salmonella enterica subsp. enterica serovar Enteritidis; conditions: Salmonella enterica
[2] = system: Escherichia coli; assay: Antibacterial activity against carbapenem-resistant Escherichia coli BAA-2452 clinical isolates after 18 to 20 hrs in aerobic condition by CLSI-based broth microdilution assay; assay type: functional
[3] = system: Acinetobacter baumannii; assay: Antibacterial activity against Acinetobacter baumannii ATCC 19606 clinical isolates after 18 to 20 hrs in aerobic condition by CLSI-based broth microdilution assay; assay type: functional; conditions: ATCC 19606 = CIP 70.34 = JCM 6841
[4] = system: Clostridioides difficile; assay: Ratio of MBC to MIC for Clostridium difficile ATCC BAA 1870; assay type: functional
[5] = system: Staphylococcus epidermidis; assay: Ratio of MBC to MIC for Staphylococcus epidermidis NRS101 clinical isolates; assay type: functional
[6] = system: Klebsiella pneumoniae; assay: Antibacterial activity against carbapenem-resistant Klebsiella pneumoniae ATCC BAA-1705 clinical isolates after 18 to 20 hrs in aerobic condition by CLSI-based broth microdilution assay; assay type: functional
[7] = system: Staphylococcus aureus; assay: Antibacterial activity against Methicillin-sensitive Staphylococcus aureus ATCC 6538 clinical isolates after 18 to 20 hrs in aerobic condition by CLSI protocol based broth microdilution assay; assay type: functional
[8] = system: Klebsiella pneumoniae; assay: Antibacterial activity against carbapenem-resistant Klebsiella pneumoniae ATCC BAA-2146 clinical isolates after 18 to 20 hrs in aerobic condition by CLSI-based broth microdilution assay; assay type: functional
[9] = system: Staphylococcus aureus; assay: Antibiofilm activity against methicillin-resistant Staphylococcus aureus NRS384-USA300 clinical isolates assessed as inhibition of biofilm formation at 0.5 times MIC incubated for 24 hrs by crystal violet staining based spectrophotometric method relative to control; assay type: functional
[10] = system: Salmonella enteritidis; assay: Ratio of MBC to MIC for Salmonella enteritidis ATCC 13076 clinical isolates; assay type: functional, Salmonella enterica subsp. enterica serovar Enteritidis
[11] = system: Streptococcus pneumoniae; assay: Antibacterial activity against cephalosporin-resistant Streptococcus pneumoniae ATCC 51916 clinical isolates after 18 to 20 hrs by CLSI-based broth microdilution assay; assay type: functional
[12] = system: Staphylococcus epidermidis; assay: Antibacterial activity against Staphylococcus epidermidis NRS101 after 18 to 20 hrs in aerobic condition by CLSI-based broth microdilution assay; assay type: functional
[13] = system: Escherichia coli; assay: Antibacterial activity against carbapenem-resistant Escherichia coli BAA-2469 clinical isolates after 18 to 20 hrs in aerobic condition by CLSI-based broth microdilution assay; assay type: functional
[14] = system: Klebsiella pneumoniae; assay: Ratio of MBC to MIC for Klebsiella pneumoniae BAA-1144 clinical isolates; assay type: functional
[15] = system: Klebsiella pneumoniae; assay: Antibacterial activity against Klebsiella pneumoniae BAA-1144 clinical isolates after 18 to 20 hrs in aerobic condition by CLSI-based broth microdilution assay; assay type: functional
[16] = system: Klebsiella pneumoniae; assay: Antibacterial activity against Klebsiella pneumoniae BAA-1706 clinical isolates after 18 to 20 hrs in aerobic condition by CLSI-based broth microdilution assay; assay type: functional
[17] = system: Pseudomonas aeruginosa; assay: Antibacterial activity against carbapenem-resistant Pseudomonas aeruginosa ATCC 1744 clinical isolates after 18 to 20 hrs in aerobic condition by CLSI-based broth microdilution assay; assay type: functional
[18] = system: Clostridioides difficile; assay: Antibacterial activity against Clostridium difficile ATCC BAA 1870 incubated for 48 hrs in anaerobic condition by CLSI-based broth microdilution assay; assay type: functional; conditions: ATCC BAA 1870, 48 h
[19] = system: Listeria monocytogenes; assay: Antibacterial activity against Listeria monocytogenes ATCC 19111 after 18 to 20 hrs in aerobic condition by CLSI-based broth microdilution assay; assay type: functional
[20] = system: Enterobacter cloacae subsp. cloacae; assay: Ratio of MBC to MIC for Enterobacter cloacae subsp. cloacae ATCC BAA-1143 clinical isolates; assay type: functional
[21] = system: Streptococcus pneumoniae; assay: Ratio of MBC to MIC for […] Streptococcus pneumoniae ATCC 700677 clinical isolates; assay type: functional
[22] = system: Enterococcus faecalis; assay: Antibacterial activity against vancomycin-resistant Enterococcus faecalis ATCC 51299 clinical isolates after 18 to 20 hrs in aerobic condition by CLSI-based broth microdilution assay; assay type: functional
[23] = system: Acinetobacter baumannii; assay: Antibacterial activity against Acinetobacter baumannii NR 17786 clinical isolates after 18 to 20 hrs in aerobic condition by CLSI-based broth microdilution assay; assay type: functional
[24] = system: Enterococcus faecium; assay: Ratio of MBC to MIC for vancomycin-resistant Enterococcus faecium ATCC 700221 clinical isolates; assay type: functional
[25] = target: T1, Ditrans,polycis-undecaprenyl-diphosphate synthase ((2E,6E)-farnesyl-diphosphate specific) (Escherichia coli (strain K12)) (UniProt P60472); assay: Inhibition of Escherichia coli UPPS using FPP/IPP as substrate preincubated for 30 mins followed by substrates addition and measured after 30 mins by malachite green reagent based assay
T1 sequence (whole entry): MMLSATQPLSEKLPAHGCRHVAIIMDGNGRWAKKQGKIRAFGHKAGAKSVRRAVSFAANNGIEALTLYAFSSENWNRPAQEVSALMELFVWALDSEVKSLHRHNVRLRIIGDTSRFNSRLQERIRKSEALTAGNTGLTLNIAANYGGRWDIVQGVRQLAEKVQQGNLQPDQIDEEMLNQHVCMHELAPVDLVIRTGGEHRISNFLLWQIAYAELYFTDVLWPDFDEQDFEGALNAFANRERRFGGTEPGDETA

[26] = system: Enterococcus faecium; assay: Antibacterial activity against vancomycin-resistant Enterococcus faecium ATCC 700221 clinical isolates after 18 to 20 hrs in aerobic condition by CLSI-based broth microdilution assay; assay type: functional
[27] = system: Pseudomonas aeruginosa; assay: microbe, parasite or virus in culture; conditions: ATCC 9027
[28] = system: Streptococcus pneumoniae; assay: Ratio of MBC to MIC for cephalosporin-resistant Streptococcus pneumoniae ATCC 51916 clinical isolates; assay type: functional
[29] = system: Salmonella typhimurium; assay: Ratio of MBC to MIC for Salmonella typhimurium ATCC 700720 clinical isolates; assay type: functional, Salmonella enterica subsp. enterica serovar Typhimurium
[30] = system: Acinetobacter baumannii; assay: Antibacterial activity against Acinetobacter baumannii ATCC BAA 1141 clinical isolates after 18 to 20 hrs in aerobic condition by CLSI-based broth microdilution assay; assay type: functional
[31] = system: Escherichia coli; assay: microbe, parasite or virus in culture; conditions: ATCC 1411
[32] = Stability in human liver microsomes assessed as compound remaining incubated for 30 mins in presence of NADPH by LC/MS/MS analysis; assay type: ADME, Microsome; conditions: read-out: Stability
Procedure, shortened: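 Two independent runs (1st and 2nd) were done at each time point, and the mean percent remaining is reported. Incubations were run both with and without NADPH. Half-life and intrinsic clearance (Clint) were derived from the time-course data.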

[33] = Intrinsic clearance in human liver microsomes in presence of NADPH by LC/MS/MS analysis; assay type: ADME, Microsome; conditions: read-out: CLH
[34] = Intrinsic clearance in human liver microsomes in absence of NADPH by LC/MS/MS analysis; assay type: ADME, Microsome; conditions: read-out: CLH
[35] = Apparent permeability across basolateral to apical side in human Caco2 cells after 2 hrs by LC/MS/MS analysis; assay type: ADME, cell-based; conditions: Caco-2

| Structure (SMILES) | MIC [1] [µg/mL] | MIC [2] [µg/mL] | MIC [3] [µg/mL] | Ratio [4] | Ratio [5] | MIC [6] [µg/mL] | MIC [7] [µg/mL] | MIC [8] [µg/mL] | Ratio [10] | MIC [11] [µg/mL] | MIC [12] [µg/mL] | MIC [13] [µg/mL] | Ratio [14] | MIC [15] [µg/mL] | MIC [16] [µg/mL] | MIC [17] [µg/mL] | MIC [18] [µg/mL] | MIC [19] [µg/mL] | Ratio [20] | Ratio [21] | further results |
| --- | --- | --- | --- | --- | --- | --- | --- | --- | --- | --- | --- | --- | --- | --- | --- | --- | --- | --- | --- | --- | --- |
| C/C(=N\NC(=N)N)c1cnn(-c2ccc(C#CC3CCCCC3)cc2)c1C | 16 (≈ 44.1 µM) | 8 (≈ 22.1 µM) | 4 (≈ 11 µM) | <3 | <3 | 8 (≈ 22.1 µM) | 2 (≈ 5.52 µM) | 8 (≈ 22.1 µM) | >=1 | 2 (≈ 5.52 µM) | 2 (≈ 5.52 µM) | 4 (≈ 11 µM) | >=1 | 16 (≈ 44.1 µM) | 8 (≈ 22.1 µM) | 32 (≈ 88.3 µM) | 4 (≈ 11 µM) | 2 (≈ 5.52 µM) | > 1 | <3 | inhibition (INH) [9]: 22%; MIC [22]: 2 µg/mL (≈ 5.52 µM); MIC [23]: 8 µg/mL (≈ 22.1 µM); Ratio [24]: <3; inhibition [25]: inactive; MIC [26]: 1 µg/mL (≈ 2.76 µM); MIC [27]: 16 µg/mL (≈ 44.1 µM); Ratio [28]: <3; Ratio [29]: >=1; MIC [30]: 4 µg/mL (≈ 11 µM); MIC [31]: 8 µg/mL (≈ 22.1 µM) |
| C/C(=N\NC1=NCCN1)c1cnn(-c2ccc(C#CC3CCCC3)cc2)c1C | 32 (≈ 85.4 µM) | 16 (≈ 42.7 µM) | 16 (≈ 42.7 µM) | <3 | <3 | 64 (≈ 171 µM) | 1 (≈ 2.67 µM) | 64 (≈ 171 µM) | >=1 | 8 (≈ 21.4 µM) | 2 (≈ 5.34 µM) | 32 (≈ 85.4 µM) | >=1 | 64 (≈ 171 µM) | 32 (≈ 85.4 µM) | 32 (≈ 85.4 µM) | 4 (≈ 10.7 µM) | 4 (≈ 10.7 µM) | > 1 | <3 | remaining at 0.5 h [32]: 92%; microsomal CLint [33]: 42.3 µL/min/mg; microsomal CLint [34]: < 116 µL/min/mg; MIC [22]: 8 µg/mL (≈ 21.4 µM); MIC [23]: 16 µg/mL (≈ 42.7 µM); Ratio [24]: <3; inhibition [25]: inactive; MIC [26]: 4 µg/mL (≈ 10.7 µM); MIC [27]: 32 µg/mL (≈ 85.4 µM); Ratio [28]: <3; Ratio [29]: >=1; MIC [30]: 16 µg/mL (≈ 42.7 µM); MIC [31]: 64 µg/mL (≈ 171 µM); Papp B→A at 2 h [35]: 0.15 ×10⁻⁶ cm/s |
| C/C(=N\NC(=N)N)c1cnn(-c2ccc(C#Cc3ccccc3)cc2)c1C | 8 (≈ 22.4 µM) | 8 (≈ 22.4 µM) | 4 (≈ 11.2 µM) | <3 | <3 | 16 (≈ 44.9 µM) | 1 (≈ 2.81 µM) | 16 (≈ 44.9 µM) | >=1 | 1 (≈ 2.81 µM) | 2 (≈ 5.61 µM) | 8 (≈ 22.4 µM) | >=1 | 8 (≈ 22.4 µM) | 8 (≈ 22.4 µM) | 16 (≈ 44.9 µM) | 4 (≈ 11.2 µM) | 2 (≈ 5.61 µM) | > 1 | <3 | inhibition (INH) [9]: 50%; MIC [22]: 1 µg/mL (≈ 2.81 µM); MIC [23]: 8 µg/mL (≈ 22.4 µM); Ratio [24]: <3; inhibition [25]: inactive; MIC [26]: 1 µg/mL (≈ 2.81 µM); MIC [27]: 16 µg/mL (≈ 44.9 µM); Ratio [28]: <3; Ratio [29]: >=1; MIC [30]: 4 µg/mL (≈ 11.2 µM); MIC [31]: 8 µg/mL (≈ 22.4 µM) |
| CCCC#Cc1ccc(-n2ncc(/C(C)=N/NC(=N)N)c2C)cc1 | 16 (≈ 49.6 µM) | 32 (≈ 99.3 µM) | 8 (≈ 24.8 µM) | <3 | <3 | 16 (≈ 49.6 µM) | 2 (≈ 6.2 µM) | 32 (≈ 99.3 µM) | >=1 | 4 (≈ 12.4 µM) | 4 (≈ 12.4 µM) | 32 (≈ 99.3 µM) | >=1 | 16 (≈ 49.6 µM) | 8 (≈ 24.8 µM) | 32 (≈ 99.3 µM) | 8 (≈ 24.8 µM) | 4 (≈ 12.4 µM) | > 1 | <3 | inhibition (INH) [9]: 74%; MIC [22]: 4 µg/mL (≈ 12.4 µM); MIC [23]: 16 µg/mL (≈ 49.6 µM); Ratio [24]: <3; inhibition [25]: inactive; MIC [26]: 4 µg/mL (≈ 12.4 µM); MIC [27]: 32 µg/mL (≈ 99.3 µM); Ratio [28]: <3; Ratio [29]: >=1; MIC [30]: 8 µg/mL (≈ 24.8 µM); MIC [31]: 16 µg/mL (≈ 49.6 µM) |
